Laboratory results from ChEMBL document CHEMBL1126724, “Multiple binding modes for the receptor-bound conformations of cyclic AII agonists” (J Med Chem, 1993).
*1 amine or outer side, *2 acyl side, *3 side chain or, on linkers, in order; H or OH if unused. Where a SMILES comes first, the peptide text is derived from it. Bridges are numbered along the chain shown (N, C = ends). Roman numbers before positions name the chains, in order. [ ]: non-standard residue; d: D form. Pro(4R-SH) = O=C([C@@H]1C[C@@H](S[*:3])CN1[*:1])[*:2]; Pro(4S-SH) = O=C([C@@H]1C[C@H](S[*:3])CN1[*:1])[*:2]; hCys = N[C@@H](CCS)C(=O)O; Orn = NCCC[C@H](N)C(=O)O; Sar = CNCC(=O)O

Tests used:
[1] = biological target: T1, Angiotensin II receptor (AT-1) type-1 (Rattus norvegicus, UniProt P29089+P25095); test: In vitro binding affinity to the angiotensin II receptor, type 1 in rat liver
T1 sequence (P29089 whole entry): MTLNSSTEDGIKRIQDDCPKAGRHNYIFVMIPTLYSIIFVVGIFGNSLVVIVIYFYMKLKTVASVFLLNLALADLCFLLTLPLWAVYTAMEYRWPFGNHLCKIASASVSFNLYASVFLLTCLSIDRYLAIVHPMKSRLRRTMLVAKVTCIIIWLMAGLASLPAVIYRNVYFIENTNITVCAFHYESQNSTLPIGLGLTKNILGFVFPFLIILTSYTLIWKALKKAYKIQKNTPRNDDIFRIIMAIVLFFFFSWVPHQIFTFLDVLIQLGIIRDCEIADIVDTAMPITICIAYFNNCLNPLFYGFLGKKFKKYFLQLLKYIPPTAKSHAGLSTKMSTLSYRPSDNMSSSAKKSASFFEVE
T1 sequence (P25095 whole entry): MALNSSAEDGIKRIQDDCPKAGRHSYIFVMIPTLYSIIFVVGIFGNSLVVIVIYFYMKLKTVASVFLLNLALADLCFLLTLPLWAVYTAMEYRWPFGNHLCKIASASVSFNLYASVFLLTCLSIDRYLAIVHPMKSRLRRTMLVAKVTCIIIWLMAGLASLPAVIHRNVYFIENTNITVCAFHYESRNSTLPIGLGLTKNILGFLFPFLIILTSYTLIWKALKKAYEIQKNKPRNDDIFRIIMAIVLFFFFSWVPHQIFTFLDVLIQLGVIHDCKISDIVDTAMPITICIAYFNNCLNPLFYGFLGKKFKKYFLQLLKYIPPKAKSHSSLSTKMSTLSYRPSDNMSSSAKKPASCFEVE
Procedure, shortened: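 Buffer: 50 mM NaH2PO4 pH 7.1 with 100 μM bacitracin, 0.2% BSA, 100 mM NaCl, 10 mM MgCl2, 1 mM EGTA. Incubated 1 h at 25 °C, then filtered, and filters counted. IC50 from weighted nonlinear regression to the mass action equation.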

Oryctolagus cuniculus = species on record: Oryctolagus cuniculus; test: Agonist efficacy assessed from contractile responses on rabbit aorta (AT1); format: functional
Procedure, shortened: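 Rabbit thoracic aortic rings held in 20-mL baths of Krebs-bicarbonate at 37 °C, gassed with 5% CO2 in oxygen. Resting tension 4.0 g, 90-min equilibration. Peptides added cumulatively until maximal response. EC50 read graphically from the curves as the concentration giving 50% of maximal contraction.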

CNCC(=O)N[C@@H](CCCN=C(N)N)C(=O)N[C@H]1CSSCC[C@@H](C(=O)N[C@@H](Cc2c[nH]cn2)C(=O)N2CCC[C@H]2C(=O)N[C@@H](Cc2ccccc2)C(=O)O)NC(=O)[C@H](Cc2ccc(O)cc2)NC1=O (H-[Sar]RCY[hCys]HPF-OH; disulfide 3-5) gave an IC50 [1] of 2.6 nM.

Compound CNCC(=O)N[C@@H](CCCN=C(N)N)C(=O)N[C@H]1CC(=O)NCCC[C@@H](C(=O)N[C@@H](Cc2c[nH]cn2)C(=O)N2CCC[C@H]2C(=O)N[C@@H](Cc2ccccc2)C(=O)O)NC(=O)[C@H](Cc2ccc(O)cc2)NC1=O (H-[Sar]RDY[Orn]HPF-OH; lactam 3-5) has an IC50 [1] of 683 nM.

In the case of H-DRVYIHPFHL-OH, the IC50 [1] is reported as 300 nM and the EC50 (Oryctolagus cuniculus) is reported as greater than 10000 nM.

In the case of CNCC(=O)N[C@@H](CCCN=C(N)N)C(=O)N[C@H]1CCSS[C@H]2C[C@@H](C(=O)N[C@@H](Cc3c[nH]cn3)C(=O)N3CCC[C@H]3C(=O)N[C@@H](Cc3ccccc3)C(=O)O)N(C2)C(=O)[C@H](Cc2ccc(O)cc2)NC1=O (H-[Sar]R[hCys]Y[Pro(4S-SH)]HPF-OH; disulfide 3-5), the IC50 [1] is reported as 110 nM and the EC50 (Oryctolagus cuniculus) is reported as 690 nM.

Compound CNCC(=O)N[C@@H](CCCN=C(N)N)C(=O)N1C[C@@H]2C[C@H]1C(=O)N[C@@H](Cc1ccc(O)cc1)C(=O)N[C@H](C(=O)N[C@@H](Cc1c[nH]cn1)C(=O)N1CCC[C@H]1C(=O)N[C@@H](Cc1ccccc1)C(=O)O)CSSC[C@H](C(=O)N[C@H](Cc1c[nH]cn1)C(=O)N1CCC[C@@H]1C(=O)N[C@H](Cc1ccccc1)C(=O)O)NC(=O)[C@@H](Cc1ccc(O)cc1)NC(=O)[C@H]1C[C@H](CN1C(=O)[C@@H](CCCN=C(N)N)NC(=O)CNC)SS2 has an IC50 [1] of 190 nM and an EC50 (Oryctolagus cuniculus) of 460 nM.

Compound CNCC(=O)N[C@@H](CCCNC(=N)N)C(=O)N[C@H]1CCSSCC[C@@H](C(=O)N[C@@H](Cc2cnc[nH]2)C(=O)N2CCC[C@H]2C(=O)N[C@@H](Cc2ccccc2)C(=O)O)NC(=O)[C@H](Cc2ccc(O)cc2)NC1=O (H-[Sar]R[hCys]Y[hCys]HPF-OH; disulfide 3-5) has an IC50 [1] of 1.3 nM.

CC[C@H](C)[C@H](NC(=O)[C@H](Cc1ccc(O)cc1)NC(=O)[C@@H](NC(=O)[C@H](CCCNC(=N)N)NC(=O)[C@@H](N)CC(=O)O)C(C)C)C(=O)N[C@@H](Cc1cnc[nH]1)C(=O)N1CCC[C@H]1C(=O)N[C@@H](Cc1ccccc1)C(=O)O [ANGIOTENSIN II] showed an EC50 (Oryctolagus cuniculus) of 2.5 nM.

CNCC(=O)N[C@@H](CCCN=C(N)N)C(=O)N[C@H]1CSSC[C@@H](C(=O)N[C@@H](Cc2ccccc2)C(=O)O)NC(=O)[C@H](Cc2c[nH]cn2)NC(=O)[C@H](C(C)C)NC(=O)[C@H](Cc2ccc(O)cc2)NC1=O (H-[Sar]RCYVHCF-OH; disulfide 3-7) showed an IC50 [1] of 1230 nM.

CNCC(=O)N[C@@H](CCCN=C(N)N)C(=O)N1C[C@@H]2C[C@H]1C(=O)N[C@@H](Cc1ccc(O)cc1)C(=O)N[C@H](C(=O)N[C@@H](Cc1c[nH]cn1)C(=O)N1CCC[C@H]1C(=O)N[C@@H](Cc1ccccc1)C(=O)O)CSS[C@H]1C[C@@H](C(=O)N[C@@H](Cc3ccc(O)cc3)C(=O)N[C@H](C(=O)N[C@@H](Cc3c[nH]cn3)C(=O)N3CCC[C@H]3C(=O)N[C@@H](Cc3ccccc3)C(=O)O)CSS2)N(C(=O)[C@H](CCCN=C(N)N)NC(=O)CNC)C1 (I: H-[Sar]R[Pro(4S-SH)]YCHPF-OH / II: H-[Sar]R[Pro(4S-SH)]YCHPF-OH; disulfide I:3-II:5, I:5-II:3) showed an IC50 [1] of 110 nM and an EC50 (Oryctolagus cuniculus) of 870 nM.

In the case of CNCC(=O)N[C@@H](CCCN=C(N)N)C(=O)N[C@H]1CCC(=O)NCCCC[C@@H](C(=O)N[C@@H](Cc2c[nH]cn2)C(=O)N2CCC[C@H]2C(=O)N[C@@H](Cc2ccccc2)C(=O)O)NC(=O)[C@H](Cc2ccc(O)cc2)NC1=O (H-[Sar]REYKHPF-OH; lactam 3-5), the IC50 [1] is reported as 89 nM.

CNCC(=O)N[C@@H](CCCN=C(N)N)C(=O)N[C@H]1CSSC[C@@H](C(=O)N[C@@H](Cc2c[nH]cn2)C(=O)N2CCC[C@H]2C(=O)N[C@@H](Cc2ccccc2)C(=O)O)NC(=O)[C@H](Cc2ccc(O)cc2)NC(=O)[C@@H](NC(=O)[C@H](CCCN=C(N)N)NC(=O)CNC)CSSC[C@@H](C(=O)N[C@@H](Cc2c[nH]cn2)C(=O)N2CCC[C@H]2C(=O)N[C@@H](Cc2ccccc2)C(=O)O)NC(=O)[C@H](Cc2ccc(O)cc2)NC1=O (I: H-[Sar]RCYCHPF-OH / II: H-[Sar]RCYCHPF-OH; disulfide I:3-II:5, I:5-II:3) showed an IC50 [1] of 28 nM.

CNCC(=O)N[C@@H](CCCN=C(N)N)C(=O)N[C@H]1CCSSCC[C@@H](C(=O)N[C@@H](Cc2c[nH]cn2)C(=O)N2CCC[C@H]2C(=O)N[C@@H](Cc2ccccc2)C(=O)O)NC(=O)[C@H](Cc2ccc(O)cc2)NC1=O (H-[Sar]R[hCys]Y[hCys]HPF-OH; disulfide 3-5) gave an EC50 (Oryctolagus cuniculus) of 3.2 nM.

For CNCC(=O)N[C@@H](CCCN=C(N)N)C(=O)N1C[C@@H]2C[C@H]1C(=O)N[C@@H](Cc1ccc(O)cc1)C(=O)N[C@H](C(=O)N[C@@H](Cc1c[nH]cn1)C(=O)N1CCC[C@H]1C(=O)N[C@@H](Cc1ccccc1)C(=O)O)CCSS2 (H-[Sar]R[Pro(4S-SH)]Y[hCys]HPF-OH; disulfide 3-5), the IC50 [1] was 510 nM and the EC50 (Oryctolagus cuniculus) was 440 nM.

CNCC(=O)N[C@@H](CCCN=C(N)N)C(=O)N[C@H]1CSS[C@H]2C[C@@H](C(=O)N[C@@H](Cc3c[nH]cn3)C(=O)N3CCC[C@H]3C(=O)N[C@@H](Cc3ccccc3)C(=O)O)N(C2)C(=O)[C@H](Cc2ccc(O)cc2)NC1=O (H-[Sar]RCY[Pro(4S-SH)]HPF-OH; disulfide 3-5) was tested, and the IC50 [1] was 62 nM.

CNCC(=O)N[C@@H](CCCN=C(N)N)C(=O)N[C@H]1CSS[C@@H]2C[C@@H](C(=O)N[C@@H](Cc3c[nH]cn3)C(=O)N3CCC[C@H]3C(=O)N[C@@H](Cc3ccccc3)C(=O)O)N(C2)C(=O)[C@H](Cc2ccc(O)cc2)NC1=O (H-[Sar]RCY[Pro(4R-SH)]HPF-OH; disulfide 3-5) was tested, and the IC50 [1] was 18 nM and the EC50 (Oryctolagus cuniculus) was 160 nM.

Work on CNCC(=O)N[C@@H](CCCN=C(N)N)C(=O)N[C@H](C(=O)N[C@@H](Cc1ccc(O)cc1)C(=O)N[C@H]1CSSC[C@@H](C(=O)O)NC(=O)[C@@H]2CCCN2C(=O)[C@H](Cc2c[nH]cn2)NC1=O)C(C)C (H-[Sar]RVYCHPC-OH; disulfide 5-8) yielded an IC50 [1] of 1200 nM.

Work on CNCC(=O)N[C@@H](CCCN=C(N)N)C(=O)N1C[C@H]2C[C@H]1C(=O)N[C@@H](Cc1ccc(O)cc1)C(=O)N[C@H](C(=O)N[C@@H](Cc1c[nH]cn1)C(=O)N1CCC[C@H]1C(=O)N[C@@H](Cc1ccccc1)C(=O)O)CCSS2 (H-[Sar]R[Pro(4R-SH)]Y[hCys]HPF-OH; disulfide 3-5) yielded an IC50 [1] of 29 nM and an EC50 (Oryctolagus cuniculus) of 700 nM.

Work on CC[C@H](C)[C@H](NC(=O)[C@H](Cc1ccc(O)cc1)NC(=O)[C@@H](NC(=O)[C@@H](N)CCCN=C(N)N)C(C)C)C(=O)N[C@@H](Cc1c[nH]cn1)C(=O)N1CCC[C@H]1C(=O)N[C@@H](Cc1ccccc1)C(=O)O [ANGIOTENSIN III] yielded an IC50 [1] of 5.57 nM and an EC50 (Oryctolagus cuniculus) of 32 nM.

Compound CNCC(=O)N[C@@H](CCCN=C(N)N)C(=O)N1C[C@H]2C[C@H]1C(=O)N[C@@H](Cc1ccc(O)cc1)C(=O)N[C@H](C(=O)N[C@@H](Cc1c[nH]cn1)C(=O)N1CCC[C@H]1C(=O)N[C@@H](Cc1ccccc1)C(=O)O)CSS2 (H-[Sar]R[Pro(4R-SH)]YCHPF-OH; disulfide 3-5) has an IC50 [1] of 87 nM.

For CNCC(=O)N[C@@H](CCCN=C(N)N)C(=O)N[C@H]1CC(=O)NCCCC[C@@H](C(=O)N[C@@H](Cc2c[nH]cn2)C(=O)N2CCC[C@H]2C(=O)N[C@@H](Cc2ccccc2)C(=O)O)NC(=O)[C@H](Cc2ccc(O)cc2)NC1=O (H-[Sar]RDYKHPF-OH; lactam 3-5), the IC50 [1] was 12 nM and the EC50 (Oryctolagus cuniculus) was 53 nM.

Compound CNCC(=O)N[C@@H](CCCN=C(N)N)C(=O)N[C@H]1CSSC[C@@H](C(=O)O)NC(=O)[C@@H]2CCCN2C(=O)[C@H](Cc2c[nH]cn2)NC(=O)[C@H](C(C)C)NC(=O)[C@H](Cc2ccc(O)cc2)NC1=O (H-[Sar]RCYVHPC-OH; disulfide 3-8) has an IC50 [1] of 520 nM.

With CNCC(=O)N[C@@H](CCCN=C(N)N)C(=O)N[C@H]1CCSS[C@@H]2C[C@@H](C(=O)N[C@@H](Cc3c[nH]cn3)C(=O)N3CCC[C@H]3C(=O)N[C@@H](Cc3ccccc3)C(=O)O)N(C2)C(=O)[C@H](Cc2ccc(O)cc2)NC1=O (H-[Sar]R[hCys]Y[Pro(4R-SH)]HPF-OH; disulfide 3-5) the IC50 [1] was 1.3 nM and the EC50 (Oryctolagus cuniculus) was 13 nM.

Compound CNCC(=O)N[C@@H](CCCN=C(N)N)C(=O)N[C@H]1CSSC[C@@H](C(=O)N[C@@H](Cc2c[nH]cn2)C(=O)N2CCC[C@H]2C(=O)N[C@@H](Cc2ccccc2)C(=O)O)NC(=O)[C@H](Cc2ccc(O)cc2)NC1=O (H-[Sar]RCYCHPF-OH; disulfide 3-5) has an IC50 [1] of 7.6 nM.
